Measured values reported in ChEMBL document CHEMBL4330056, “Synthesis and Cytotoxic and Antiviral Profiling of Pyrrolo- and Furo-Fused 7-Deazapurine Ribonucleosides” (J Med Chem, 2018).
Activity calls are given as the source filed them. No cut-off for these calls is given here.

Columns and labels:
Hepatitis C virus [1] = assay: Antiviral activity against Hepatitis C virus genotype 1b infected in human Huh-luc replicon cells after 3 days by luciferase assay; type: functional, organism-based, Hepacivirus hominis; conditions: subtype 1b, 72 h
[2] = Cytotoxicity against human Hep2 cells assessed as reduction in cell viability after 3 days by CellTiter-Glo assay; type: cell-based; conditions: HEp-2 cells
Hepatitis C virus [3] = assay: Antiviral activity against Hepatitis C virus genotype 2a infected in human Huh-luc replicon cells after 3 days by luciferase assay; type: functional, organism-based, Hepacivirus hominis; conditions: subtype 2a, 72 h
BJ = assay: Antiproliferative activity against human BJ cells after 3 days by MTS assay; conditions: 72 h
MRC5 = assay: Antiproliferative activity against human MRC5 cells after 3 days by MTS assay; conditions: MRC5, 72 h
A549 = assay: Antiproliferative activity against human A549 cells after 3 days by MTS assay; type: functional, cell-based; conditions: A549, 72 h
CCRF-CEM = assay: Antiproliferative activity against human CCRF-CEM cells after 3 days by MTS assay; type: functional, cell-based; conditions: 72 h
[4] = Antiproliferative activity against human CEM-DNR-bulk cells after 3 days by MTS assay; conditions: 72 h
HCT-116 [5] = assay: Antiproliferative activity against human HCT116 cells after 3 days by MTS assay; type: functional, cell-based; conditions: HCT-116, 72 h
HCT-116 [6] = assay: Antiproliferative activity against p53 gene knocked out human HCT116 cells after 3 days by MTS assay; type: functional, cell-based; conditions: HCT-116, 72 h
K562 = assay: Antiproliferative activity against human K562 cells after 3 days by MTS assay; type: functional, cell-based; conditions: K562, 72 h
[7] = Antiproliferative activity against human K562-TAX cells after 3 days by MTS assay; type: functional, cell-based; conditions: 72 h
U2OS = assay: Antiproliferative activity against human U2OS cells after 3 days by MTS assay; type: functional, cell-based; conditions: 72 h
HL-60 = assay: Antiproliferative activity against human HL60 cells after 72 hrs by XTT assay; type: functional, cell-based; conditions: HL-60, 72 h
HepG2 = assay: Antiproliferative activity against human HepG2 cells after 72 hrs by XTT assay; type: functional, cell-based; conditions: HepG2, 72 h
HeLa S3 = assay: Antiproliferative activity against human HeLaS3 cells after 72 hrs by XTT assay; type: functional, cell-based; conditions: HeLa S3, 72 h
Adenosine kinase [8] = target: T1, Adenosine kinase (Homo sapiens, UniProt P55263); assay: Substrate activity at recombinant human ADK assessed as compound phosphorylation at 50 uM after 20 mins in presence of [3H]-adenosine by UPLC; type: ADME
Adenosine kinase [9] = target: T1, Adenosine kinase; assay: Inhibition of recombinant human ADK using [3H]-adenosine as substrate after 20 mins by TLC scanner-based analysis relative to control
How it was run: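 ADK inhibition: 50 μM adenosine substrate with 10 μM test compound and 97 ng enzyme, 20 min at 37 °C.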

Influenza A virus = assay: Antiviral activity against Influenza A virus (A/Mexico/4108/2009(H1N1)) infected in MDCK cells assessed as inhibited virus-induced cytopathic effect incubated for 2 days by XTT assay; type: functional, organism-based
Human orthopneumovirus = assay: Antiviral activity against Human respiratory syncytial virus A2 infected in Hep2 cells assessed as reduction in virus-induced cytopathic effect incubated for 4 days by CellTiter-Glo viability reagent based assay; type: functional, organism-based
Coxsackievirus B3 = assay: Antiviral activity against Human coxsackie B3 Nancy infected in human HeLa cells assessed as inhibited virus-induced cytopathic effect incubated for 2 days by XTT assay; type: functional, organism-based
Human alphaherpesvirus 1 = assay: Antiviral activity against human herpesvirus 1 HF infected in African green monkey Vero cells assessed as inhibited virus-induced cytopathic effect incubated for 3 days by XTT assay; type: functional, organism-based
dengue virus type 2 = assay: Antiviral activity against Dengue virus 2 Thailand/16681/84 infected in African green monkey Vero cells assessed as inhibition of virus replication incubated for 3 days by fluorescence microscopy; type: functional, organism-based

T1 sequence (P55263 whole entry): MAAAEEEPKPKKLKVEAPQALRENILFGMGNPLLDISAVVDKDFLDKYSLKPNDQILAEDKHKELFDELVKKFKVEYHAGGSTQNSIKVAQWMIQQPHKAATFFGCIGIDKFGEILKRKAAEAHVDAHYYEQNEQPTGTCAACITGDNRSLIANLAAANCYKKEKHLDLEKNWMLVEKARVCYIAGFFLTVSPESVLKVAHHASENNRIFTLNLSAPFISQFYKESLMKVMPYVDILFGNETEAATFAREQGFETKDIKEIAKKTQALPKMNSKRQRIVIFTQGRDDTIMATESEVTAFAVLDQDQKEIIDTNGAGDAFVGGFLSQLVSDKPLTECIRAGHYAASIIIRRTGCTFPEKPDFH

Row | SMILES | EC50 (Hepatitis C virus [1]) | CC50 at 72 h [2] | EC50 (Hepatitis C virus [3]) | IC50 (BJ) | IC50 (MRC5) | IC50 (A549) | IC50 (CCRF-CEM) | IC50 [4] | IC50 (HCT-116 [5]) | IC50 (HCT-116 [6]) | IC50 (K562) | IC50 [7] | IC50 (U2OS) | IC50 (HL-60) | IC50 (HepG2) | IC50 (HeLa S3) | Activity (Adenosine kinase [8]) | IC50 (Adenosine kinase [9]) | Activity (Influenza A virus) | Activity (Human orthopneumovirus) | further results
1 | Cn1ccc2c1c1c(-c3ccco3)ncnc1n2[C@@H]1O[C@H](CO)[C@@H](O)[C@H]1O | 0.22 µM | > 44.4 µM | > 44.4 µM | > 50 µM | > 50 µM | > 50 µM | > 50 µM | > 50 µM | > 50 µM | > 50 µM | > 50 µM | > 50 µM | 7.37 µM | > 50 µM | > 50 µM | > 50 µM | 11% | 7.12 µM | inactive | inactive | Activity (Coxsackievirus B3): inactive; Activity (Human alphaherpesvirus 1): inactive; Activity (dengue virus type 2): inactive
2 | Nc1ncnc2c1ncn2[C@@H]1O[C@H](CO)[C@@H](O)[C@H]1O [ADENOSINE] | – | – | – | – | – | – | – | – | – | – | – | – | – | – | – | – | 73% | – | – | – | –
3 | Cn1ccc2c3c(N)ncnc3n([C@@H]3O[C@H](CO)[C@@H](O)[C@H]3O)c21 | 27.3 µM | 34.6 to 44.4 µM | 33.9 µM | > 50 µM | > 50 µM | > 50 µM | > 50 µM | > 50 µM | > 50 µM | > 50 µM | > 50 µM | > 50 µM | > 50 µM | > 50 µM | > 50 µM | > 50 µM | 0% | > 10 µM | inactive | inactive | Activity (Coxsackievirus B3): inactive; Activity (Human alphaherpesvirus 1): inactive; Activity (dengue virus type 2): inactive
4 | CSc1ncnc2c1c1ccn(C)c1n2[C@@H]1O[C@H](CO)[C@@H](O)[C@H]1O | 5.98 µM | 36.8 to 44 µM | 17 µM | > 50 µM | > 50 µM | > 50 µM | 25.5 µM | 28.2 µM | 35.9 µM | > 50 µM | 18 µM | 30 µM | 27.4 µM | > 50 µM | > 50 µM | > 50 µM | 0% | > 10 µM | inactive | inactive | Activity (Coxsackievirus B3): inactive; Activity (Human alphaherpesvirus 1): inactive; Activity (dengue virus type 2): inactive
5 | CN(C)c1ncnc2c1c1c(ccn1C)n2[C@@H]1O[C@H](CO)[C@@H](O)[C@H]1O | > 44.4 µM | > 44.4 µM | > 44.4 µM | > 50 µM | > 50 µM | > 50 µM | > 50 µM | > 50 µM | > 50 µM | > 50 µM | > 50 µM | > 50 µM | > 50 µM | > 50 µM | > 50 µM | > 50 µM | 0% | > 10 µM | inactive | inactive | Activity (Coxsackievirus B3): inactive; Activity (Human alphaherpesvirus 1): inactive; Activity (dengue virus type 2): inactive
6 | CC(C)C(=O)OC[C@H]1O[C@@H](n2ccc(N)nc2=O)[C@](C)(F)[C@@H]1OC(=O)C(C)C [MERICITABINE] | – | > 44.4 µM | – | – | – | – | – | – | – | – | – | – | – | – | – | – | – | – | – | – | –
